From ChEMBL document CHEMBL4261521, “Synthesis of benzo[d]thiazole-hydrazone analogues: molecular docking and SAR studies of potential H+/K+ ATPase inhibitors and anti-inflammatory agents” (Medchemcomm, 2017) come the findings set out here.

The subject of assay [1] is Erythrocyte. Nature of the assay: Anti-inflammatory activity in human RBC assessed as inhibition of hypotonic solution-induced hemolysis after 10 mins by spectrophotometric method. The class given is functional, cell-based. The method, boiled down: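 Heparinized blood from one healthy donor (no NSAIDs for 2 weeks), washed in 0.9% saline, made into 40% (v/v) RBC stock in 10 mM sodium phosphate/154 mM NaCl, pH 7.4. Stock mixed with hypotonic buffer (50 mM NaCl, 10 mM phosphate, pH 7.4) plus sample at 20–100 μg mL–1. Incubated at room temperature, centrifuged, supernatant absorbance at 540 nm, % haemolysis inhibition versus blank.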

Assay [2] in a line: Inhibition of H+/K+-ATPase in sheep stomach parietal cells assessed as reduction in inorganic phosphate liberation using ATP as substrate measured after 10 to 15 mins. Conditions: Ovis aries. The procedure, abridged: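 Enzyme came from sheep fundic mucosal scrapings, homogenized in sucrose/EGTA/Hepes-Tris buffer pH 7.4, then subcellular fractionation. Basal medium: 2 mmol L–1 ATP, 50 mmol L–1 Tris-HCl pH 7.5, with K+ and HCO3 stimulation. Reaction started with ATP, run at 37 °C and stopped with cold 20% TCA. Released Pi read by Fiske–Subbarow at 660 nm. Values are means of three determinations.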

≈ marks a conversion by molar mass, not a printed value.

On to `CCCCCC/C=N/Nc1nc2cccc(C)c2s1`, for which the figures for the IC50 in assay [1] and in assay [2] were 82.2 µg/mL (≈ 298 µM) and 72.1 µg/mL (≈ 262 µM), respectively.
On the same counts, the results for `Cc1cccc2nc(N/N=C/c3cccs3)sc12` are 28.7 µg/mL (≈ 105 µM) and 30.4 µg/mL (≈ 111 µM).
The matching figures for `CC/C=N/Nc1nc2cccc(C)c2s1`: 78.5 µg/mL (≈ 358 µM) and 80.2 µg/mL (≈ 366 µM).
The matching figures for `Cc1cccc2nc(N/N=C/c3cc4ccccc4[nH]3)sc12`: 30.2 µg/mL (≈ 98.5 µM) and 28.1 µg/mL (≈ 91.8 µM).
On to `Cc1cccc2nc(N/N=C/c3ccco3)sc12`, for which the IC50 (usually the concentration needed to halve the response being measured) in assay [1] came to 50.1 µg/mL (≈ 195 µM); in assay [2], 38.3 µg/mL (≈ 149 µM).
The matching figures for `Cc1cccc2nc(N/N=C/c3ccc[nH]3)sc12`: 46.2 µg/mL (≈ 180 µM) and 42.6 µg/mL (≈ 166 µM).
As to `Cc1cccc2nc(N/N=C/CC(C)C)sc12`, the IC50 in assay [1] stood at 90.7 µg/mL (≈ 367 µM); in assay [2], 82.2 µg/mL (≈ 332 µM).
On the same counts, the results for `Cc1cccc2nc(N/N=C\c3ccc(Br)cc3Br)sc12` are 10.1 µg/mL (≈ 23.8 µM) and 66.1 µg/mL (≈ 156 µM).
For the compound `Cc1cccc2nc(N/N=C\c3ccc(O)cc3O)sc12`, the 50% inhibitory concentration (IC50) in assay [1] was 58.2 µg/mL (≈ 194 µM); in assay [2], 14.1 µg/mL (≈ 47.2 µM).
The matching figures for `Cc1cccc2nc(N/N=C\c3ccncc3)sc12`: 54.2 µg/mL (≈ 202 µM) and 40.2 µg/mL (≈ 150 µM).
The matching figures for `Cc1cccc2nc(N/N=C\c3ccc(Br)cc3)sc12`: 20.1 µg/mL (≈ 58 µM) and 60.1 µg/mL (≈ 174 µM).
The matching figures for `Cc1cccc2nc(N/N=C\c3ccccc3)sc12`: 80.1 µg/mL (≈ 300 µM) and 84.1 µg/mL (≈ 315 µM).
As for `Cc1cccc2nc(N/N=C\c3ccc([N+](=O)[O-])cc3[N+](=O)[O-])sc12`, the IC50 in assay [1] was found to be 12.7 µg/mL (≈ 35.7 µM); in assay [2], 80.6 µg/mL (≈ 226 µM).
The matching figures for `COc1ccc(/C=N\Nc2nc3cccc(C)c3s2)cc1O`: 56.2 µg/mL (≈ 179 µM) and 26.2 µg/mL (≈ 83.6 µM).
On the same counts, the results for `COc1cc(/C=N\Nc2nc3cccc(C)c3s2)cc(Br)c1O` are 56.4 µg/mL (≈ 144 µM) and 42.1 µg/mL (≈ 107 µM).
On the same counts, the results for `Cc1cccc2nc(N/N=C\c3ccc([N+](=O)[O-])cc3)sc12` are 24.1 µg/mL (≈ 77.1 µM) and 72.2 µg/mL (≈ 231 µM).
In the case of `Cc1cccc2nc(N/N=C\c3ccc(Oc4ccccc4)cc3)sc12`, the IC50 in assay [1] was 60.9 µg/mL (≈ 169 µM); in assay [2], 56.4 µg/mL (≈ 157 µM).
The matching figures for `Cc1ccc(/C=N\Nc2nc3cccc(C)c3s2)cc1`: 54.3 µg/mL (≈ 193 µM) and 34.2 µg/mL (≈ 121 µM).
For the compound `Cc1cccc2nc(N/N=C\c3cc(O)c(O)c(O)c3)sc12`, the IC50 was 68.6 µg/mL (≈ 217 µM) in assay [1] and 8.99 µg/mL (≈ 28.5 µM) in assay [2].
On the same counts, the results for `Cc1cccc2nc(N/N=C\c3ccc(O)cc3)sc12` are 60 µg/mL (≈ 212 µM) and 26.3 µg/mL (≈ 92.9 µM).
The matching figures for `Cc1cccc2nc(N/N=C\c3ccc(F)cc3F)sc12`: 16.1 µg/mL (≈ 53.2 µM) and 70.6 µg/mL (≈ 233 µM).
On the same counts, the results for `COc1ccc(/C=N\Nc2nc3cccc(C)c3s2)c(OC)c1` are 68.1 µg/mL (≈ 208 µM) and 20.4 µg/mL (≈ 62.2 µM).
Take `COc1ccc(/C=N\Nc2nc3cccc(C)c3s2)cc1Br`: the IC50 in assay [1] was 58.6 µg/mL (≈ 156 µM); in assay [2], 54.4 µg/mL (≈ 145 µM).
For `Cc1cccc2nc(N/N=C\c3ccc(F)cc3)sc12`, the IC50 turned out to be 32.1 µg/mL (≈ 113 µM) in assay [1] and 66.1 µg/mL (≈ 232 µM) in assay [2].
Take `Cc1cccc2nc(N/N=C\c3ccc(Cl)cc3)sc12`: the figures for the IC50 in assay [1] and in assay [2] were 28.7 µg/mL (≈ 95.2 µM) and 68.2 µg/mL (≈ 226 µM), respectively.
For the compound `Cc1cccc2nc(N/N=C\c3ccc(Cl)cc3Cl)sc12`, the IC50 was 18.2 µg/mL (≈ 54 µM) in assay [1] and 68.9 µg/mL (≈ 205 µM) in assay [2].
The matching figures for `Cc1cccc2nc(N/N=C\c3ccc(O)c(Br)c3)sc12`: 52.4 µg/mL (≈ 145 µM) and 48.1 µg/mL (≈ 133 µM).
The matching figures for `COc1cc(/C=N\Nc2nc3cccc(C)c3s2)cc(OC)c1OC`: 74.6 µg/mL (≈ 209 µM) and 12.8 µg/mL (≈ 35.7 µM).
On the same counts, the results for `COc1cc(/C=N\Nc2nc3cccc(C)c3s2)ccc1OCc1ccccc1` are 66.2 µg/mL (≈ 164 µM) and 42.9 µg/mL (≈ 106 µM).
With `COc1ccc(/C=N\Nc2nc3cccc(C)c3s2)cc1`, the IC50 in assay [1] worked out at 72.7 µg/mL (≈ 244 µM); in assay [2] it was 30.4 µg/mL (≈ 102 µM).
As to `COc1ccc2c(c1)c(CC(=O)O)c(C)n2C(=O)c1ccc(Cl)cc1` [INDOMETHACIN], the IC50 in assay [1] was found to be 40 µg/mL (≈ 112 µM).
On to `COc1ccc2[nH]c([S+]([O-])Cc3ncc(C)c(OC)c3C)nc2c1` (configuration not stated) [OMEPRAZOLE], for which the IC50 in assay [2] was 46.1 µg/mL (≈ 134 µM).
